Source: PubChem
Runt-SMMHC FRET – inhibitors of human RUNX1 Runt domain binding to CBFb-SMMHC; Cerulean-Runt/Venus-CBFb-SMMHC FRET ratio 530/480, 1 h; inhibition, % at 20 µM; 0.74% of 220,000 active; AID 1434;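 active means mean inhibition across duplicate retests at 20 µM reaching about 50%, limit read from the data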;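 further: 0% = DMSO wells and 100% = wells with excess untagged CBFb-SMMHC; inhibitors lower the FRET ratio by blocking Runt binding to CBFb-SMMHC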
Target sequence (Q01196 whole entry, looked up, the tested form may be a part): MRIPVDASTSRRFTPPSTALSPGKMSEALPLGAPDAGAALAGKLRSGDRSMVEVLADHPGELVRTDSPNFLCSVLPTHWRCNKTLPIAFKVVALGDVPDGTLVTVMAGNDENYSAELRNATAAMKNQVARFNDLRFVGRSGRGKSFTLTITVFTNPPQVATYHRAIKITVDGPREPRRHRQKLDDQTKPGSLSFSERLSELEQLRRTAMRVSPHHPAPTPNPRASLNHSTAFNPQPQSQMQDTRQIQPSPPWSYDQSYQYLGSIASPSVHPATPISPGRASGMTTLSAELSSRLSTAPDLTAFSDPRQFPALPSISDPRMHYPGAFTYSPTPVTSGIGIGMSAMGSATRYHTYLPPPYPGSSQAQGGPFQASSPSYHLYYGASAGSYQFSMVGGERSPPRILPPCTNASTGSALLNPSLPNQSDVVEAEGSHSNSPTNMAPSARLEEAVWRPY
Target sequence (Q13951 whole entry, looked up, the tested form may be a part): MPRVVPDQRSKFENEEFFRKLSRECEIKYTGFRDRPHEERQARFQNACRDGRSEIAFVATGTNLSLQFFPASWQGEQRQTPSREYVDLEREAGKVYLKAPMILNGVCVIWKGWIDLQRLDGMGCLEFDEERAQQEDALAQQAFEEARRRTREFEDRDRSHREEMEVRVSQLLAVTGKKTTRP
KLK7 zymogen act – proKLK7 (human) activation, primary screen. 0.9% of 370,000 active. AID 652039. P49862. activation, % at 7 µM. purified proKLK7, EDANS-DABCYL substrate fluorescence; 100% is mature enzyme control, 0% vehicle;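 active means activation above the mean of all tested compounds plus 3 SD, computed per campaign excluding outliers beyond control limits, cut at about 13% in these data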
AI-2 QS modul – Vibrio harveyi AI-2 quorum sensing modulation | 0.4% of 300,000 active | activity change, % at 7.5 µM | Vibrio harveyi JMH597 AI-2 luminescence/OD600 ratio, 9 h; stronger effect = lower value; strain lacks LuxN and CqsS sensors; 0 = neutral-control median | AID 2094; in the data active means activity change below about -75%, passing the limit was not always enough;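 further: luminescence divided by OD600 gain over 9 h not by final OD600 alone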
RanGTP-Impb inh – disruptors of Ran-importin-beta complex formation – biochemical, FRET, CFP-Ran, YFP-importin-beta, homogeneous, primary screen | cell-free CFP-Ran/YFP-importin-beta FRET ratio | inhibition, % (test concentration not listed) | 1.1% of 300,000 active | AID 2216;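 active means more than half of the replicate wells show a fall in the fluorescence ratio signal beyond about 16%, limit read from the data, passing the limit was not always enough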;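 further: 0% = DMSO wells and 100% = Ran loaded with GDP instead of GTP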
Runt-CBFb FRET – inhibitors of human RUNX1 Runt domain binding to CBFb; 0.46% of 220,000 active; inhibition, % at 20 µM; Cerulean-Runt/Venus-CBFb FRET ratio 530/480, 1 h; Q01196+Q13951;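 active means inhibition over about 50% at 20 µM in the single-dose screen, limit read from the data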;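 further: 0% = DMSO wells and 100% = excess unlabeled CBFb competitor control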
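Doses: 20 µM compound in 1% DMSO | Material: Cerulean-labeled Runt domain protein | Amount: Each fluorescent fusion protein 100 nM | Schedule: Two 1 h room-temperature incubations shielded from light | Measured by: FRET fluorescence | Evaluation: Loss of energy transfer signal | Controls: Unlabeled CBFb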
Wee1 degr inh – blocks degradation of human Wee1 kinase; P30291; HeLa Luc-Wee1K328M stability, luciferase luminescence; 100% = proteasome inhibitor MG132 effect; reporter increase, % at 5 µM; 1.2% of 220,000 active; AID 1321;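 active means activation above the mean of all tested compounds plus 3 SD, set per screening run, cut at about 8.8% in these data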;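 further: cells exposed to compound for 20 h before luminescence read; 0% = DMSO alone and 100% = MG132 at 30 µM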
Active calls of the source: *; ? = inconclusive; . = no result given. Hits are enriched below; roughly 2.9% of the tested compounds scored in any of these assays.

SMILES | Runt-SMMHC FRET | KLK7 zymogen act | AI-2 QS modul | RanGTP-Impb inh | Runt-CBFb FRET | Wee1 degr inh
C[C@H](CO)N1C[C@H](C)[C@@H](CN(C)C(=O)Nc2cccc(F)c2)OCc2cn(nn2)CCCC1=O | . | 0 | . | . | . | .
CCCC(=O)N1CCCC1(C)C(=O)Nc1cccc(OC(C)C)c1 (configuration not stated) | . | 0 | . | . | . | .
Cc1cc(=O)[nH]c(-c2cccnc2)n1 | -5 | 0 | 23 | 22* | -1 | -1
O=C(c1ccccc1)c1cnc(-c2ccc(Cl)cc2)s1 | 4 | 0 | 31 | 4 | 2 | -1
COc1ccccc1-c1nnc(C2CCN(S(=O)(=O)c3ccccc3[N+](=O)[O-])CC2)o1 | . | 0 | 4 | 0 | . | .
CCCCn1c(-c2ccc(Cl)cc2)nc2c(=O)n(C)c(=O)[nH]c21 | 50* | 0 | . | . | 25 | 1
COc1ccccc1N(C)S(=O)(=O)c1ccc(C(=O)OCC(=O)Nc2ccccc2F)cc1 | -3 | 0 | . | 8 | -2 | 11*
O=C(COC(=O)c1n[nH]c2ccccc12)c1cccc(Br)c1 | . | 0 | -92* | 3 | . | .
CCOC(=O)c1c(C)oc2ccc(OC(=O)COc3c(F)c(F)c(F)c(F)c3F)cc12 | 1 | 0 | 2 | -1 | -3 | -3
Cc1cc(F)ccc1-c1cc(C(=O)NCc2cccc(C(F)(F)F)c2)[nH]n1 | . | 1 | . | . | . | .
O=C(Cn1cnc2ccccc21)N/N=C/c1cccs1 | -4 | 0 | 32 | -3 | 2 | 0
CCC(C)c1ccccc1N1CC(C(=O)N(C)CC(=O)Nc2cccc(F)c2)CC1=O (configuration not stated) | . | 0 | 4 | 4 | . | .
Cc1ccc(NC(=O)CSc2ncc(S(=O)(=O)c3ccccc3)c(=O)[nH]2)cc1C | -5 | 0 | 8 | 1 | 2 | -2
COc1ccc([N+](=O)[O-])cc1N(CC(=O)N1CCN(Cc2ccccc2)CC1)S(C)(=O)=O | . | 0 | 17 | -6 | . | .
O=C(/C=C/c1ccc(F)cc1)N1CCCN(C(=O)/C=C/c2ccc(F)cc2)CC1 | 0 | 0 | 17 | -5 | -3 | 1
O=[N+]([O-])c1cc(CN2CCN(c3cccc(C(F)(F)F)c3)CC2)c2cccnc2c1O | -3 | 0 | -97* | -3 | 3 | 4
CC1CCN(CCCn2c(=S)[nH]c3ccc(N4CCOCC4)cc3c2=O)CC1 | -56 | 53* | 0 | -2 | -13 | -1
CN1CCc2c(sc3c2C(=O)NC(c2ccc(-c4ccc(Cl)cc4)o2)N3)C1 (configuration not stated) | 33 | -7 | 9 | 90* | 114* | -3
CCS(=O)(=O)N1Cc2ccccc2CC1C(=O)Nc1ccc(OC)c(OC)c1 (configuration not stated) | . | 0 | 24 | -2 | . | .
Cc1ccccc1CN(C)Cc1cc(=O)oc2c(C)c(C)ccc12 | . | 0 | 22 | 4 | . | .
Cc1cccnc1NC(=S)NC(=O)c1cccs1 | -4 | 6 | 8 | ? | -3 | 13*
CCCn1nc(NC(=O)COC)c2cc3cc(C)ccc3nc21 | . | . | 20 | 23* | . | .
CN1CCc2c(sc(N)c2C(N)=O)C1 | 143* | -2 | -2 | 86* | 101* | 0
CCN(CC)CCCC(C)Nc1c2ccc(Cl)cc2nc2ccc(OC)cc12 (configuration not stated) | 85* | . | . | . | 12 | 1
COc1ccc(-c2cc3nc(NCCNC(C)=O)n(C)c(=O)c3s2)c(C)c1 | . | 0 | . | . | . | .
COc1cc(C2C(C#N)=C(N)Oc3cc(N)ccc32)cc(OC)c1OC (configuration not stated) | 81* | -1 | . | . | 35 | 2
Cc1nnc(NC(=O)c2nn(CC(C)C)c(=O)c3ccccc23)s1 | -2 | 1 | -4 | -1 | 1 | 10*
CC(C)[C@@H](CO)NC(=O)[C@H]1O[C@@H](n2cnc3c(N)ncnc32)[C@H](O)[C@@H]1O | . | 0 | . | . | . | .
CS(=O)(=O)c1ccc(Cl)c(NC(=O)COC(=O)CCCN2C(=O)c3cccc4cccc(c34)C2=O)c1 | . | 1 | 30 | 25* | . | .
